{"source": "paper PMC3667667", "about": "(Clinical pharmacology and therapeutics, 2012)", "key": {"[1]": {"test": "Pharmacokinetics of efavirenz in healthy subjects", "settings": "male, human, in vivo"}, "CYP2B6 [2]": {"tested_on": "CYP2B6", "test": "CYP2B6 mRNA induction in primary human hepatocytes", "type": "cell-based", "settings": "freshly isolated human hepatocytes, efavirenz 1 μmol/l, vs DMSO control"}, "CYP2B6 [3]": {"tested_on": "CYP2B6", "test": "CAR target gene expression in PBMCs treated in vitro", "type": "cell-based, human", "settings": "PBMCs of drug-naive individuals, 10 μmol/l, 48 h"}, "ABCB1 [4]": {"tested_on": "ABCB1", "test": "CAR target gene expression in PBMCs treated in vitro", "type": "cell-based, human", "settings": "PBMCs of drug-naive individuals, 10 μmol/l, 48 h"}, "UGT1A1": {"tested_on": "UGT1A1", "test": "CAR target gene expression in PBMCs treated in vitro", "type": "cell-based, human", "settings": "PBMCs of drug-naive individuals, 10 μmol/l, 48 h"}, "CYP2B6 [5]": {"tested_on": "CYP2B6", "test": "Gene expression in PBMCs isolated from treated healthy individuals", "type": "in vivo, human", "settings": "single dose vs steady state; P = 0.036"}, "CYP3A4 activity": {"tested_on": "CYP3A4 activity", "test": "Plasma 4β-hydroxycholesterol, marker of CYP3A4 activity", "type": "in vivo, human"}, "[6]": {"tested_on": "hepatic bilirubin metabolism", "test": "Total bilirubin levels", "type": "in vivo, human"}, "full-length CAR (CAR1)": {"tested_on": "full-length CAR (CAR1)", "settings": "in vitro; ref 43 (Chen et al.); cited from earlier work"}, "[7]": {"tested_on": "CAR variant containing the APYLT insertion", "settings": "in vitro; ref 43 (Chen et al.); cited from earlier work"}, "ABCB1 [8]": {"tested_on": "ABCB1", "settings": "human intestinal cell line from colon adenocarcinoma; cited from earlier work"}, "ABCB1 [9]": {"tested_on": "ABCB1", "settings": "cited from earlier work"}, "ABCB1 [10]": {"tested_on": "ABCB1", "settings": "in vivo; ref 32 (Burhenne et al.); cited from earlier work"}, "ABCC2": {"tested_on": "ABCC2", "settings": "in vivo; ref 32 (Burhenne et al.); cited from earlier work"}, "CYP3A": {"tested_on": "CYP3A", "settings": "rats, long-term treatment; cited from earlier work"}, "ABCB1 [11]": {"tested_on": "ABCB1", "settings": "rats, everted gut sacs, long-term treatment; cited from earlier work"}, "CYP3A4 [12]": {"tested_on": "CYP3A4", "settings": "humans, long-term treatment; ref 36 (Mouly); cited from earlier work"}, "ABCB1 (P-gp)": {"tested_on": "ABCB1 (P-gp)", "settings": "humans, long-term treatment; ref 36 (Mouly); cited from earlier work"}, "CYP3A4 [13]": {"tested_on": "CYP3A4", "settings": "humans, long-term treatment; ref 36 (Mouly); cited from earlier work", "remark": "listed apart in the source"}, "CAR target genes": {"tested_on": "CAR target genes", "test": "Gene expression in PBMCs after multiple doses of ezetimibe", "type": "in vivo, human", "settings": "multiple doses of ezetimibe 10 mg, treatment period B", "procedure,_shortened": "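PBMCs from 12 healthy male Caucasian volunteers aged 20–36 y, with the drug given after a fast of at least 10 h. EDTA blood (5 ml) drawn in the first 3 h of the pharmacokinetic day; spun 1,500g, 4 °C, 15 min; buffy coats pooled per subject, diluted in ice-cold PBS, Lymphoprep 700g, 30 min, room temperature. 1,500 ng total RNA reverse-transcribed; TaqMan real-time PCR for CYP2B6, UGT1A1, ABCB1, ABCC1, normalized to 18S-rRNA.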"}, "ABCB1 [14]": {"tested_on": "ABCB1", "settings": "ref 28 (Manceau et al.); cited from earlier work"}}, "note": "Values joined by “and” are separate entries in the source; they are usually repeats but may differ in a detail not shown here. Equal values may be shown once.", "data": [{"smiles": "O=C1Nc2ccc(Cl)cc2[C@@](C#CC2CC2)(C(F)(F)F)O1", "note": "[efavirenz]", "values": [{"measurement": "CLR gluc (renal clearance)", "setting": "[1]", "result": "0.050 ± 0.054", "unit": "mL/min"}, {"measurement": "C max", "setting": "[1]; 400 mg", "result": "622 ± 244", "unit": "ng/mL"}, {"measurement": "CL renal", "setting": "[1]; 400 mg", "result": "0.062 ± 0.031", "unit": "mL/min"}, {"measurement": "AUC(0-t)", "setting": "[1]; 400 mg, AUC0–24 h", "result": "6710 ± 2340", "unit": "ng·h/mL"}, {"measurement": "AUC(0-t)", "setting": "[1]; 400 mg, AUC0–120 h", "result": "17000 ± 6390", "unit": "ng·h/mL"}, {"measurement": "Tmax", "setting": "[1]; 400 mg, T max", "result": "2.4 ± 1.9", "unit": "h"}, {"measurement": "Tmax", "setting": "[1]; Tmax", "result": "2 to 3", "unit": "h"}, {"measurement": "CYP2B6 expression in primary human hepatocytes", "setting": "CYP2B6 [2]", "result": "significantly increased"}, {"measurement": "CYP2B6 mRNA induction in PBMCs in vitro", "setting": "CYP2B6 [3]", "result": "significant induction"}, {"measurement": "ABCB1 mRNA induction in PBMCs in vitro", "setting": "ABCB1 [4]", "result": "significant induction"}, {"measurement": "UGT1A1 mRNA induction in PBMCs in vitro", "setting": "UGT1A1", "result": "significant induction"}, {"measurement": "Pearson r, increase in CYP2B6 expression in PBMCs vs reduction in efavirenz AUC", "setting": "CYP2B6 [5]", "result": "0.61 and 0.608"}, {"measurement": "Pearson r, change in efavirenz AUC vs change in 4β-hydroxycholesterol levels", "setting": "CYP3A4 activity; single dose vs steady state, P = 0.052", "result": "−0.572"}, {"measurement": "4β-hydroxycholesterol/cholesterol ratio", "setting": "CYP3A4 activity; study days 25 and 30, multiple doses of efavirenz", "result": "significant induction"}, {"measurement": "Total bilirubin levels after treatment", "setting": "[6]; long-term efavirenz, mean ± SD, before treatment 9.82 ± 3.86, P = 0.023", "result": "6.34 ± 2.48", "unit": "mg/dL"}, {"measurement": "Trans-activating activity toward full-length CAR (CAR1)", "setting": "full-length CAR (CAR1)", "result": "high trans-activating activity"}, {"measurement": "Trans-activating activity toward CAR variant containing the APYLT insertion", "setting": "[7]", "result": "negligible activity"}, {"measurement": "ABCB1 expression and function in LS180 cells", "setting": "ABCB1 [8]", "result": "increased expression and function"}, {"measurement": "ABCB1 induction in PBMCs in vitro", "setting": "ABCB1 [9]", "result": "induction"}, {"measurement": "ABCB1 expression in PBMCs", "setting": "ABCB1 [10]", "result": "no significant induction"}, {"measurement": "ABCC2 expression in PBMCs", "setting": "ABCC2", "result": "no significant induction"}, {"measurement": "Hepatic CYP3A-mediated midazolam metabolism", "setting": "CYP3A", "result": "induce"}, {"measurement": "ABCB1-mediated intestinal efflux of rhodamine 123", "setting": "ABCB1 [11]", "result": "without affecting"}, {"measurement": "CYP3A4-mediated metabolism (erythromycin breath test)", "setting": "CYP3A4 [12]", "result": "induction"}, {"measurement": "Intestinal ABCB1 (P-gp) expression levels", "setting": "ABCB1 (P-gp)", "result": "no impact"}, {"measurement": "Intestinal CYP3A4 expression levels", "setting": "CYP3A4 [13]", "result": "no impact"}]}, {"smiles": "O=C1[C@H](CC[C@H](O)c2ccc(F)cc2)[C@@H](c2ccc(O)cc2)N1c1ccc(F)cc1", "note": "[ezetimibe]", "values": [{"measurement": "Impact on target gene expression in PBMCs", "setting": "CAR target genes", "result": "did not observe an impact"}, {"measurement": "Impact on total bilirubin levels", "setting": "[6]; multiple doses of ezetimibe, study days 15 and 17", "result": "No such impact"}]}, {"smiles": "CCC1(c2ccccc2)C(=O)NC(=O)NC1=O", "note": "[phenobarbital]", "values": [{"measurement": "ABCB1 induction after treatment of cells", "setting": "ABCB1 [14]", "result": "no induction"}]}, {"smiles": "CO[C@H]1/C=C/O[C@@]2(C)Oc3c(C)c(O)c4c(O)c(c(/C=N/N5CCN(C)CC5)c(O)c4c3C2=O)NC(=O)/C(C)=C\\C=C\\[C@H](C)[C@H](O)[C@@H](C)[C@@H](O)[C@@H](C)[C@H](OC(C)=O)[C@@H]1C", "note": "[rifampin]", "values": [{"measurement": "ABCB1 induction after treatment of cells", "setting": "ABCB1 [14]", "result": "no induction"}]}]}
